In ChEMBL document CHEMBL3352456, “Design, synthesis and biological activity of a novel Rutin analogue with improved lipid soluble properties” (Bioorg Med Chem, 2015):
Activity calls are given as the source filed them. No cut-off for these calls is given here.

Legend:
Nannizzia gypsea [1] = experiment: Antifungal activity against Nannizzia gypsea (Bodin) Guiart et Grigoraki CBS 286.63 assessed as growth inhibition at 100 ug/ml measured on day 7 by sabouraud dextrose agar diffusion method relative to control; type: functional; conditions: (Bodin) Guiart et Grigoraki CBS 286.63, 168 h, read-out: GI
Procedure, shortened: (§1)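 Dermatophyte strains kept on Sabouraud dextrose agar slants. Mycelium disks (10 mm) from a stationary-phase culture grown at 26 ± 1 °C on cellophane over SDA to log phase, then moved onto SDA containing compound added from DMSO stock at 45 °C (final DMSO 0.1%; DMSO-only controls). Colony diameter measured daily for 7 days. % inhibition = (dex − dex')/dex × 100. Three replicates per concentration; mean of three independent experiments.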

[2] = Antioxidant activity assessed as superoxide anion radical scavenging by photochemiluminescence method relative to trolox; type: physicochemical
Procedure, shortened: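 Superoxide was generated photochemically from luminol under UV light (351 nm). Lag time (water-soluble, ACW) or integrated light emission over 180 s (lipid-soluble, ACL) was compared with a Trolox standard curve. Samples were centrifuged 5 min at 16000 g and diluted 1:40 in water (ACW) or methanol (ACL). Triplicate determinations.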

Trichophyton rubrum [3] = experiment: Antifungal activity against Trichophyton rubrum (Castellani) Sabouraud IHME 4321 assessed as growth inhibition at 20 ug/ml measured on day 7 by sabouraud dextrose agar diffusion method relative to control; type: functional; conditions: (Castellani) Sabouraud IHME 4321, 168 h, read-out: GI; procedure, shortened: as §1
K562 [4] = experiment: Induction of apoptosis in human K562 cells assessed as apoptotic cells at 10 uM after 3 days by Annexin-V staining-based assay (reference value: 11.37%); type: functional
K562 [5] = experiment: Induction of apoptosis in human K562 cells assessed as live cells at 5 uM after 3 days by Annexin-V staining-based assay (reference value: 87.33%); type: functional
Trichophyton tonsurans [6] = experiment: Antifungal activity against Trichophyton tonsurans Malmsten CBS 483.76 assessed as growth inhibition at 20 ug/ml measured on day 7 by sabouraud dextrose agar diffusion method relative to control; type: functional; conditions: Malmsten CBS 483.76, 168 h, read-out: GI; procedure, shortened: as §1
[7] = target: Nuclear factor NF-kappa-B complex (Homo sapiens) (UniProt Q00653+P19838+Q04206); experiment: Inhibition of NF-kappaB (unknown origin)/32P-labeled oligonucleotide interaction at 0.1 to 10 mM after 20 mins by electrophoretic mobility shift assay; type: protein-complex assay
Procedure, shortened: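 Probe was a double-stranded 32P-labelled oligonucleotide (0.25 ng) in buffer of 10% glycerol, 0.05% NP-40, 10 mM Tris-HCl pH 7.5, 50 mM NaCl, 0.5 mM DTT and 10 mM MgCl2. Compound and probe were bound for 20 min at room temperature, then recombinant NF-kappaB p50 was added for a further 20 min. Samples were run on 6% polyacrylamide in 0.25× TBE at 200 V.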

[8] = Antioxidant activity assessed as inhibition of AAPH-induced peroxyl radical generation by oxygen radical absorbance capacity assay relative to trolox; type: physicochemical
Procedure, shortened: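 Run at 37 °C and pH 7.4 with fluorescein (85 nM) as the probe and AAPH as the peroxyl radical source. Compounds were dissolved fresh in PBS. Fluorescence read at ex 485/em 538 nm every 5 min for up to 30 min after AAPH addition. Net area under the decay curve (blank minus sample) was calibrated against Trolox at 10–50 μM and given as Trolox equivalents.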

[9] = system: Trichophyton mentagrophytes; experiment: Antifungal activity against Trichophyton mentagrophytes (Robin) Blanchard CBS 160.66 assessed as growth inhibition at 20 ug/ml measured on day 7 by sabouraud dextrose agar diffusion method relative to control; type: functional; conditions: (Robin) Blanchard CBS 160.66, 168 h, read-out: GI; procedure, shortened: as §1
K562 [10] = experiment: Induction of apoptosis in human K562 cells assessed as early apoptotic cells at 10 uM after 3 days by Annexin-V staining-based assay (reference value: 5.41%); type: functional
Trichophyton rubrum [11] = experiment: Antifungal activity against Trichophyton rubrum (Castellani) Sabouraud IHME 4321 assessed as growth inhibition at 100 ug/ml measured on day 7 by sabouraud dextrose agar diffusion method relative to control; type: functional; conditions: (Castellani) Sabouraud IHME 4321, 168 h, read-out: GI; procedure, shortened: as §1
[12] = Antifungal activity against Microsporum canis Bodin CBS 4727 assessed as growth inhibition at 100 ug/ml measured on day 7 by sabouraud dextrose agar diffusion method relative to control; type: functional; procedure, shortened: as §1
Trichophyton violaceum [13] = experiment: Antifungal activity against Trichophyton violaceum Malmsten CBS 459.61 assessed as growth inhibition at 20 ug/ml measured on day 7 by sabouraud dextrose agar diffusion method relative to control; type: functional; conditions: Malmsten CBS 459.61, 168 h, read-out: GI; procedure, shortened: as §1
Epidermophyton floccosum [14] = experiment: Antifungal activity against Epidermophyton floccosum (Hartz) Langeron and Milochevitch CBS 358.93 assessed as growth inhibition at 100 ug/ml measured on day 7 by sabouraud dextrose agar diffusion method relative to control; type: functional; procedure, shortened: as §1
K562 [15] = experiment: Induction of apoptosis in human K562 cells assessed as late apoptotic cells at 5 uM after 3 days by Annexin-V staining-based assay (reference value: 5.96%); type: functional
K562 [16] = experiment: Induction of apoptosis in human K562 cells assessed as late apoptotic cells at 10 uM after 3 days by Annexin-V staining-based assay (reference value: 5.96%); type: functional
Paraphyton cookei [17] = experiment: Antifungal activity against Nannizzia cajetani Ajello CBS 495.70 assessed as growth inhibition at 20 ug/ml measured on day 7 by sabouraud dextrose agar diffusion method relative to control; type: functional; conditions: Ajello CBS 495.70, 168 h, read-out: GI; procedure, shortened: as §1
Trichophyton tonsurans [18] = experiment: Antifungal activity against Trichophyton tonsurans Malmsten CBS 483.76 assessed as growth inhibition at 100 ug/ml measured on day 7 by sabouraud dextrose agar diffusion method relative to control; type: functional; conditions: Malmsten CBS 483.76, 168 h, read-out: GI; procedure, shortened: as §1
Paraphyton cookei [19] = experiment: Antifungal activity against Nannizzia cajetani Ajello CBS 495.70 assessed as growth inhibition at 100 ug/ml measured on day 7 by sabouraud dextrose agar diffusion method relative to control; type: functional; conditions: Ajello CBS 495.70, 168 h, read-out: GI; procedure, shortened: as §1
K562 [20] = experiment: Induction of apoptosis in human K562 cells assessed as live cells at 10 uM after 3 days by Annexin-V staining-based assay (reference value: 87.33%); type: functional
Nannizzia gypsea [21] = experiment: Antifungal activity against Microsporum gypseum (Bodin) Guiart and Grigorakis IHME 3999 assessed as growth inhibition at 20 ug/ml measured on day 7 by sabouraud dextrose agar diffusion method relative to control; type: functional; conditions: (Bodin) Guiart and Grigorakis IHME 3999, 168 h, read-out: GI; procedure, shortened: as §1
K562 [22] = experiment: Induction of apoptosis in human K562 cells assessed as dead cells at 10 uM after 3 days by Annexin-V staining-based assay (reference value: 1.29%); type: functional
K562 [23] = experiment: Induction of apoptosis in human K562 cells assessed as apoptotic cells at 5 uM after 3 days by Annexin-V staining-based assay (reference value: 11.37%); type: functional
K562 [24] = experiment: Induction of apoptosis in human K562 cells assessed as dead cells at 5 uM after 3 days by Annexin-V staining-based assay (reference value: 1.29%); type: functional
[25] = system: Trichophyton mentagrophytes; experiment: Antifungal activity against Trichophyton mentagrophytes (Robin) Blanchard CBS 160.66 assessed as growth inhibition at 100 ug/ml measured on day 7 by sabouraud dextrose agar diffusion method relative to control; type: functional; conditions: (Robin) Blanchard CBS 160.66, 168 h, read-out: GI; procedure, shortened: as §1
K562 [26] = experiment: Antiproliferative activity against human K562 cells assessed as cell number after 3 days by Coulter counter; conditions: K562, 72 h
[27] = Antioxidant activity assessed as superoxide anion radical scavenging by photochemiluminescence method relative to trolox using formulation containing O/W; type: physicochemical
[28] = Antifungal activity against Microsporum canis Bodin CBS 4727 assessed as growth inhibition at 20 ug/ml measured on day 7 by sabouraud dextrose agar diffusion method relative to control; type: functional; procedure, shortened: as §1
Epidermophyton floccosum [29] = experiment: Antifungal activity against Epidermophyton floccosum (Hartz) Langeron and Milochevitch CBS 358.93 assessed as growth inhibition at 20 ug/ml measured on day 7 by sabouraud dextrose agar diffusion method relative to control; type: functional; procedure, shortened: as §1
K562 [30] = experiment: Induction of apoptosis in human K562 cells assessed as early apoptotic cells at 5 uM after 3 days by Annexin-V staining-based assay (reference value: 5.41%); type: functional
[31] = Octanol-water partition coefficient, log P of the compound at 5 mg/20 ml after 30 mins by spectrophotometric analysis; type: physicochemical
Procedure, shortened: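 Octanol and water (pH 6), 20 mL each, stirred 30 min at 25 °C, then centrifuged 10 min at 4,000 rpm. Compound concentration in each phase measured spectrophotometrically at 360 nm. LogP = log of the octanol/water concentration ratio.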

Nannizzia gypsea [32] = experiment: Antifungal activity against Microsporum gypseum (Bodin) Guiart and Grigorakis IHME 3999 assessed as growth inhibition at 100 ug/ml measured on day 7 by sabouraud dextrose agar diffusion method relative to control; type: functional; conditions: (Bodin) Guiart and Grigorakis IHME 3999, 168 h, read-out: GI; procedure, shortened: as §1
Trichophyton violaceum [33] = experiment: Antifungal activity against Trichophyton violaceum Malmsten CBS 459.61 assessed as growth inhibition at 100 ug/ml measured on day 7 by sabouraud dextrose agar diffusion method relative to control; type: functional; conditions: Malmsten CBS 459.61, 168 h, read-out: GI; procedure, shortened: as §1
Nannizzia gypsea [34] = experiment: Antifungal activity against Nannizzia gypsea (Bodin) Guiart et Grigoraki CBS 286.63 assessed as growth inhibition at 20 ug/ml measured on day 7 by sabouraud dextrose agar diffusion method relative to control; type: functional; conditions: (Bodin) Guiart et Grigoraki CBS 286.63, 168 h, read-out: GI; procedure, shortened: as §1

Sequence of Nuclear factor NF-kappa-B complex (Homo sapiens) (P19838 whole entry, looked up): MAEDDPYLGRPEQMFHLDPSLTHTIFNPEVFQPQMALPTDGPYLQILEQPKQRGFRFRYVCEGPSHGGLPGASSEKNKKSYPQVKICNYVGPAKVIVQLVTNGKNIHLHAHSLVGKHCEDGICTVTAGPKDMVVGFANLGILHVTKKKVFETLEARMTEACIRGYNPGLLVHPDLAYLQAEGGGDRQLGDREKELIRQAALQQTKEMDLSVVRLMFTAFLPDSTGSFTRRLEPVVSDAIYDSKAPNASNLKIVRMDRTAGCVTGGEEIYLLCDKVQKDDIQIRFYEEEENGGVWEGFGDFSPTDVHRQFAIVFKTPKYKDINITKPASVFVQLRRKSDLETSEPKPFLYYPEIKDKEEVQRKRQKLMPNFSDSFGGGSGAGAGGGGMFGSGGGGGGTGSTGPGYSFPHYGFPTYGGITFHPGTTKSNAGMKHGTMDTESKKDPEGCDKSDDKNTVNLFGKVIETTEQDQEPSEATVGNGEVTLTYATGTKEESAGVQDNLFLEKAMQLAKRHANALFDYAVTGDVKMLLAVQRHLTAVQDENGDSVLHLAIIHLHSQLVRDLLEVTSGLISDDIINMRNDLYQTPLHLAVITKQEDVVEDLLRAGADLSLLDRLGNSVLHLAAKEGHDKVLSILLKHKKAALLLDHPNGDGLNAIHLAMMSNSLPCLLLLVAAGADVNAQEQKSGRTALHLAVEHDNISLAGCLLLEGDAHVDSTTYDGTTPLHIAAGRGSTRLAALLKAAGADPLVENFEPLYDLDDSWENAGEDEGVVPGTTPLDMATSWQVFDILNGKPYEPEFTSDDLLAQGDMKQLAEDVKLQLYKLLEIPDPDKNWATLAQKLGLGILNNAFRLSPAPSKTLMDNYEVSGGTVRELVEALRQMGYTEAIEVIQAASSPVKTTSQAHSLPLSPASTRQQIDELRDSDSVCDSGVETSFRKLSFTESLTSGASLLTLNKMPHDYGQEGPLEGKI
Sequence of Nuclear factor NF-kappa-B complex (Homo sapiens) (Q00653 whole entry, looked up): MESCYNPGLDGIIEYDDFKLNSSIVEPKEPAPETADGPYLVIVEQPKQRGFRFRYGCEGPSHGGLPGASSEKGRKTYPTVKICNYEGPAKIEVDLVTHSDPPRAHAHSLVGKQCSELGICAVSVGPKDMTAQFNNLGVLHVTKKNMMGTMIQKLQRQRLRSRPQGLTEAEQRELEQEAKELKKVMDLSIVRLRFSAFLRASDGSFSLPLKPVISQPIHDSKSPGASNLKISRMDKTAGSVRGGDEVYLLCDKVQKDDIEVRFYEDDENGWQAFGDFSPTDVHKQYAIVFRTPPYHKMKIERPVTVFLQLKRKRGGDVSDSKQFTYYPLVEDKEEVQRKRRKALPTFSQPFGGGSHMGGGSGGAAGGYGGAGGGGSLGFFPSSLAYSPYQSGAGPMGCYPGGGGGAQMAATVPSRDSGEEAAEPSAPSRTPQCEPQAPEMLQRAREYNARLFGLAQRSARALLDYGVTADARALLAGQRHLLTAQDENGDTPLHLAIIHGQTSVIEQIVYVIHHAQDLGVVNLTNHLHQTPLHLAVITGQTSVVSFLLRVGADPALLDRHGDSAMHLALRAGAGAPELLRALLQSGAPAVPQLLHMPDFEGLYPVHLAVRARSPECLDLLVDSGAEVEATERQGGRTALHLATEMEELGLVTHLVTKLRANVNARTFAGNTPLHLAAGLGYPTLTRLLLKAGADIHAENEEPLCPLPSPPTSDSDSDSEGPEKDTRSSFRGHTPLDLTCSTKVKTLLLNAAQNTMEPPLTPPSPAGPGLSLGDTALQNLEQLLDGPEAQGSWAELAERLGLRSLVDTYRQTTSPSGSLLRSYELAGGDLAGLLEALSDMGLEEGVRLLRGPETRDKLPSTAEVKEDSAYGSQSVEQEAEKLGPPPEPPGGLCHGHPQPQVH
Sequence of Nuclear factor NF-kappa-B complex (Homo sapiens) (Q04206 whole entry, looked up): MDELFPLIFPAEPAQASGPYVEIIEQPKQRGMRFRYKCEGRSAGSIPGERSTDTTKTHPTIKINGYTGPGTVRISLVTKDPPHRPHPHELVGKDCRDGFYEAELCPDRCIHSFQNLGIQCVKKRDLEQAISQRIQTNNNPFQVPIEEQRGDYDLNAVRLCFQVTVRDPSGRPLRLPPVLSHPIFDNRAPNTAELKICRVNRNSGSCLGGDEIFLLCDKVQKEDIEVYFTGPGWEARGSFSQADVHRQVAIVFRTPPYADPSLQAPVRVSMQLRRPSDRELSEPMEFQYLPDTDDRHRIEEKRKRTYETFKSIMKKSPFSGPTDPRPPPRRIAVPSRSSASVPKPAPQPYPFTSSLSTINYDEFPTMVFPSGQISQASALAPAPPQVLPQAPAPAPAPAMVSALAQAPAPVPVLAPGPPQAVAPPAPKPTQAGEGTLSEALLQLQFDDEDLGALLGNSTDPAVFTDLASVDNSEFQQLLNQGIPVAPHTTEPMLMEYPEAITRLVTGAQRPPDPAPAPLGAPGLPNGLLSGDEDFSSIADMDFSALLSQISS

`CCC(=O)O[C@@H]1[C@@H](OC(=O)CC)[C@H](C)O[C@@H](OC[C@H]2O[C@@H](Oc3c(-c4ccc(O)c(O)c4)oc4cc(O)cc(O)c4c3=O)[C@H](OC(=O)CC)[C@@H](OC(=O)CC)[C@@H]2OC(=O)CC)[C@@H]1OC(=O)CC` gave an inhibition of growth at 100 µg/mL (Nannizzia gypsea [1]) of 7.9%, an Activity [2] of 1232.67 µmol/g and an inhibition of growth at 20 µg/mL (Trichophyton rubrum [3]) of 3.5%. For the same molecule, the Activity (K562 [4]) was 27.46%, the Activity (K562 [5]) was 79.75% and the inhibition of growth at 20 µg/mL (Trichophyton tonsurans [6]) was 5.4%. The inhibition [7] was “Active”, the Activity [8] was 728.61 µmol/g and the inhibition of growth at 20 µg/mL [9] was 0%. For the same molecule, the Activity (K562 [10]) was 11.64%, the inhibition of growth at 100 µg/mL (Trichophyton rubrum [11]) was 4.3% and the growth inhibition (GI) [12] was 0%. The inhibition of growth at 20 µg/mL (Trichophyton violaceum [13]) was 10.7%, the “growth inhibition (GI)” value (Epidermophyton floccosum [14]) was “inactive” and the Activity (K562 [15]) was 5.35%. The Activity (K562 [16]) was 15.82%, the inhibition of growth at 20 µg/mL (Paraphyton cookei [17]) was 0.6% and the inhibition of growth at 100 µg/mL (Trichophyton tonsurans [18]) was 17.8%. The inhibition of growth at 100 µg/mL (Paraphyton cookei [19]) was 3.5%, the Activity (K562 [20]) was 71.2% and the inhibition of growth at 20 µg/mL (Nannizzia gypsea [21]) was 5.4%. It also gave an Activity (K562 [22]) of 1.34%, an Activity (K562 [23]) of 17.7% and an Activity (K562 [24]) of 2.55%. The inhibition of growth at 100 µg/mL [25] was 5.7%, the IC50 (K562 [26]) was 7.17 µM and the Activity [27] was 3.81 µmol/g. The “growth inhibition (GI)” value [28] was “inactive”, the “growth inhibition (GI)” value (Epidermophyton floccosum [29]) was “inactive” and the Activity (K562 [30]) was 12.35%. It also gave a logP at 0.5 h [31] of 1.09, an inhibition of growth at 100 µg/mL (Nannizzia gypsea [32]) of 9.9% and an inhibition of growth at 100 µg/mL (Trichophyton violaceum [33]) of 15.8%. For the same molecule, the inhibition of growth at 20 µg/mL (Nannizzia gypsea [34]) was 1.9%.
